The text below walks through data of ChEMBL document CHEMBL1128301, “Cephalosporin derivatives of doxorubicin as prodrugs for activation by monoclonal antibody-beta-lactamase conjugates” (J Med Chem, 1995).

Structures are written as SMILES.

Assay [1] addresses Beta-lactamase (Enterobacter cloacae) (UniProt P05364). Kind of assay: The kinetic constant(kcat) value as spectrophotometrically by using Enterobacter cloacae P99 beta-lactamase (ECIbL) enzyme as catalyst. The method, boiled down:
(§1)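 Spectrophotometric hydrolysis at 23 °C in PBS with 12.5 μg/mL BSA. EClbL was used at 0.1 μg/mL; BCbL and ECbL at 1.0 μg/mL. […] Initial velocities were linear over 1 min.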

Assay [2] addresses Beta-lactamase TEM (Escherichia coli) (UniProt P62593). Kind of assay: The kinetic constant(kcat) value as spectrophotometrically by using Escherichia coli TEM-1 beta-lactamase (ECbL) enzyme as catalyst. In short, it runs like this: as §1
Assay [3] concerns the target T1, Metallo-beta-lactamase type 2 (Bacillus cereus) (UniProt P14488).
T1 sequence (whole entry): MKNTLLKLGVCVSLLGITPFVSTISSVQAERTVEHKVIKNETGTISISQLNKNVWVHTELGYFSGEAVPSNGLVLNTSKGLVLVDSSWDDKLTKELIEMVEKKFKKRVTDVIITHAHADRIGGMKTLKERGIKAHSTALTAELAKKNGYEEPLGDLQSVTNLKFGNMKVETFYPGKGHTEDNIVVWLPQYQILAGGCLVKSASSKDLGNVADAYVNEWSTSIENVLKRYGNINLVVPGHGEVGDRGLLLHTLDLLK
Kind of assay: The kinetic constant(kcat) value as spectrophotometrically by using Bacillus cereus beta-lactamase (BCbL) enzyme as catalyst. The method, boiled down:
as §1

Beta-lactamase TEM (Escherichia coli), sequence (P62593 whole entry): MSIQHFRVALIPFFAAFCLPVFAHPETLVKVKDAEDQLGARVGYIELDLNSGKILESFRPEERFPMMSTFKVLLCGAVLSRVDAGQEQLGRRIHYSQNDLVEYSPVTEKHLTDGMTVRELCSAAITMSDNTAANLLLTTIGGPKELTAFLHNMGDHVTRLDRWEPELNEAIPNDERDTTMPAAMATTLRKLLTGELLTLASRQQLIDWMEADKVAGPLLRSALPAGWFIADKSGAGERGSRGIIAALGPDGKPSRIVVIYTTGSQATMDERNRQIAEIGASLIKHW
Beta-lactamase (Enterobacter cloacae), sequence (P05364 21-381 limits assumed): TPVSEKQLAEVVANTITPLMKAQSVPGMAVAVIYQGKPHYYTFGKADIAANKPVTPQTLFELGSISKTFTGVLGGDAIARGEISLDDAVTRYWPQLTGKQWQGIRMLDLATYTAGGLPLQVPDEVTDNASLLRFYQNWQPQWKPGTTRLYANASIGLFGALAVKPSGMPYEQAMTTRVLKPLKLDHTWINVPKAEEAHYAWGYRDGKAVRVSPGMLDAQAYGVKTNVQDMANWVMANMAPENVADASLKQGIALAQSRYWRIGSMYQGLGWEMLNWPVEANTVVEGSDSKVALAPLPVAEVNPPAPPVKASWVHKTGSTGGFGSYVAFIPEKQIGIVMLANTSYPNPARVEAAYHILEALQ

Take `COc1cccc2c1C(=O)c1c(O)c3c(c(O)c1C2=O)C[C@@](O)(C(=O)CO)C[C@@H]3OC1CC(NC(=O)OCC2=C(C(=O)O)N3C(=O)[C@@H](NC(=O)CCCC(=O)O)[C@H]3SC2)C(O)C(C)O1` (stereo partly drawn): the values for the k cat in assay [1], in assay [2] and in assay [3] were 210 s⁻¹, 2.8 s⁻¹ and 6.6 s⁻¹, respectively.
